Tests used:
Type in all cases: functional
Morganella morganii [1] = assay: Synergistic antibacterial activity against carbapenem-resistant Morganella morganii isolate 23 assessed as fractional inhibitory concentration index in presence of meropenem by CLSI protocol based assay
In short: (§1)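 FIC index from MICs of compound alone, meropenem alone, and the 1:1 (mass) compound–meropenem combination, read by eye after overnight incubation in a CLSI-based assay. FIC index = MICcombo/MICcpd + MICcombo/MICMem. FIC index ≤0.5 counted as synergy. At least triplicate assays. Clinical NDM-1 isolates for 17-39; E. coli TG1 carrying the IncX3 blaNDM-1 plasmid for 15.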

Escherichia coli [2] = assay: Potentiation of meropenem-induced antibacterial activity against carbapenem-resistant Escherichia coli isolate 34 harboring CTX-M-15, TEM-1 and SHV-12 assessed as meropenem MIC by CLSI protocol based assay (reference value: 64 ug/ml)
Escherichia coli [3] = assay: Synergistic antibacterial activity against carbapenem-resistant Escherichia coli isolate 06 harboring CTX-M-14, CTX-M-3 and SHV-12 assessed as fractional inhibitory concentration index in presence of meropenem by CLSI protocol based assay; in short: as §1
Citrobacter freundii [4] = assay: Growth inhibition of carbapenem-resistant Citrobacter freundii isolate 43 by CLSI protocol based assay
Escherichia coli [5] = assay: Synergistic antibacterial activity against carbapenem-resistant Escherichia coli isolate 33 harboring CTX-M-15 assessed as fractional inhibitory concentration index in presence of meropenem by CLSI protocol based assay; in short: as §1
Enterobacter cloacae [6] = assay: Growth inhibition of carbapenem-resistant Enterobacter cloacae isolate 07 harboring CTX-M-14, TEM-1 and SHV-12 by CLSI protocol based assay
Morganella morganii [7] = assay: Potentiation of meropenem-induced antibacterial activity against carbapenem-resistant Morganella morganii isolate 26 assessed as meropenem MIC by CLSI protocol based assay (reference value: 64 ug/ml)
Enterobacter cloacae [8] = assay: Potentiation of meropenem-induced antibacterial activity against carbapenem-resistant Enterobacter cloacae isolate 27 harboring CTX-M-3, CTX-M-14, TEM-1 and SHV-12 assessed as meropenem MIC by CLSI protocol based assay (reference value: 32 ug/ml)
Escherichia coli [9] = assay: Growth inhibition of carbapenem-resistant Escherichia coli isolate 34 harboring CTX-M-15, TEM-1 and SHV-12 by CLSI protocol based assay
Citrobacter freundii [10] = assay: Synergistic antibacterial activity against carbapenem-resistant Citrobacter freundii isolate 17 harboring SHV-12 assessed as fractional inhibitory concentration index in presence of meropenem by CLSI protocol based assay; in short: as §1
Enterobacter cloacae [11] = assay: Synergistic antibacterial activity against carbapenem-resistant Enterobacter cloacae isolate 18 harboring IMP-4 and TEM-1 assessed as fractional inhibitory concentration index in presence of meropenem by CLSI protocol based assay
Citrobacter freundii [12] = assay: Growth inhibition of carbapenem-resistant Citrobacter freundii isolate 17 harboring SHV-12 by CLSI protocol based assay
Enterobacter cloacae [13] = assay: Growth inhibition of carbapenem-resistant Enterobacter cloacae isolate 27 harboring CTX-M-3, CTX-M-14, TEM-1 and SHV-12 by CLSI protocol based assay
Escherichia coli [14] = assay: Growth inhibition of carbapenem-resistant Escherichia coli isolate 06 harboring CTX-M-14, CTX-M-3 and SHV-12 by CLSI protocol based assay
Klebsiella oxytoca [15] = assay: Synergistic antibacterial activity against carbapenem-resistant Klebsiella oxytoca isolate 03 harboring SHV-12 assessed as fractional inhibitory concentration index in presence of meropenem by CLSI protocol based assay; in short: as §1
Citrobacter freundii [16] = assay: Potentiation of meropenem-induced antibacterial activity against carbapenem-resistant Citrobacter freundii isolate 17 harboring SHV-12 assessed as meropenem MIC by CLSI protocol based assay (reference value: 64 ug/ml)
Enterobacter cloacae [17] = assay: Synergistic antibacterial activity against carbapenem-resistant Enterobacter cloacae isolate 10 harboring CTX-M-14, TEM-1 and SHV-12 assessed as fractional inhibitory concentration index in presence of meropenem by CLSI protocol based assay; in short: as §1
Morganella morganii [18] = assay: Potentiation of meropenem-induced antibacterial activity against carbapenem-resistant Morganella morganii isolate 23 assessed as meropenem MIC by CLSI protocol based assay (reference value: 64 ug/ml)
Escherichia coli [19] = assay: Growth inhibition of carbapenem-resistant Escherichia coli isolate 45 by CLSI protocol based assay
Klebsiella oxytoca [20] = assay: Potentiation of meropenem-induced antibacterial activity against carbapenem-resistant Klebsiella oxytoca isolate 16 harboring SHV-12 assessed as meropenem MIC by CLSI protocol based assay (Rvb >= 128 ug/ml)
Escherichia coli [21] = assay: Synergistic antibacterial activity against Escherichia coli TG1 transformed with IncX3 plasmid expressing blaNDM-1 assessed as ratio of negative logarithm of fractional inhibitory concentration index to non-hydrogen atom in presence of meropenem incubated for overnight by CLSI protocol based assay; conditions: time 12 hrs
In short: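 In E. coli TG1 carrying the IncX3 blaNDM-1 plasmid, the FIC index was taken from overnight CLSI-based MICs of compound, meropenem and their 1:1 mass mixture, read by eye. Synergistic efficiency = −ln(FIC index) divided by the number of non-hydrogen atoms. At least triplicate assays.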

Enterobacter cloacae [22] = assay: Potentiation of meropenem-induced antibacterial activity against carbapenem-resistant Enterobacter cloacae isolate 18 harboring IMP-4 and TEM-1 assessed as meropenem MIC by CLSI protocol based assay (reference value: 32 ug/ml)
Enterobacter cloacae [23] = assay: Growth inhibition of carbapenem-resistant Enterobacter cloacae isolate 28 harboring TEM-1 and SHV-12 by CLSI protocol based assay
Enterobacter cloacae [24] = assay: Growth inhibition of carbapenem-resistant Enterobacter cloacae isolate 10 harboring CTX-M-14, TEM-1 and SHV-12 by CLSI protocol based assay
Citrobacter freundii [25] = assay: Potentiation of meropenem-induced antibacterial activity against carbapenem-resistant Citrobacter freundii isolate 35 harboring CTX-M-3, KPC-2 and SHV-12 assessed as meropenem MIC by CLSI protocol based assay (Rvb >= 128 ug/ml)
Citrobacter freundii [26] = assay: Synergistic antibacterial activity against carbapenem-resistant Citrobacter freundii isolate 43 assessed as fractional inhibitory concentration index in presence of meropenem by CLSI protocol based assay; in short: as §1
Escherichia coli [27] = assay: Synergistic antibacterial activity against carbapenem-resistant Escherichia coli isolate 34 harboring CTX-M-15, TEM-1 and SHV-12 assessed as fractional inhibitory concentration index in presence of meropenem by CLSI protocol based assay; in short: as §1
Citrobacter freundii [28] = assay: Synergistic antibacterial activity against carbapenem-resistant Citrobacter freundii isolate 05 harboring SHV-12 assessed as fractional inhibitory concentration index in presence of meropenem by CLSI protocol based assay; in short: as §1
Enterobacter cloacae [29] = assay: Synergistic antibacterial activity against carbapenem-resistant Enterobacter cloacae isolate 07 harboring CTX-M-14, TEM-1 and SHV-12 assessed as fractional inhibitory concentration index in presence of meropenem by CLSI protocol based assay; in short: as §1
Klebsiella pneumoniae = assay: Potentiation of meropenem-induced antibacterial activity against carbapenem-resistant Klebsiella pneumoniae isolate 14 harboring CTX-M-14, KPC-2 and SHV-12 assessed as meropenem MIC by CLSI protocol based assay (Rvb >= 128 ug/ml)
Enterobacter cloacae [30] = assay: Growth inhibition of carbapenem-resistant Enterobacter cloacae isolate 08 harboring CTX-M-14, TEM-1 and SHV-12 by CLSI protocol based assay
Enterobacter cloacae [31] = assay: Synergistic antibacterial activity against carbapenem-resistant Enterobacter cloacae isolate 28 harboring TEM-1 and SHV-12 assessed as fractional inhibitory concentration index in presence of meropenem by CLSI protocol based assay; in short: as §1

SMILES: CC(C)(C)OC(=O)NCCn1[se]c2ccccc2c1=O
- fractional inhibitory concentration index (FICI) (Morganella morganii [1]): 0.19
- MIC (Escherichia coli [2]): 4 µg/mL
- fractional inhibitory concentration index (FICI) (Escherichia coli [3]): 0.13
- MIC (Citrobacter freundii [4]): ≥ 128 µg/mL
- fractional inhibitory concentration index (FICI) (Escherichia coli [5]): 0.19
- MIC (Enterobacter cloacae [6]): ≥ 128 µg/mL
- MIC (Morganella morganii [7]): 2 µg/mL
- MIC (Enterobacter cloacae [8]): 4 µg/mL
- MIC (Escherichia coli [9]): ≥ 128 µg/mL
- fractional inhibitory concentration index (FICI) (Citrobacter freundii [10]): 0.09
- fractional inhibitory concentration index (FICI) (Enterobacter cloacae [11]): 0.63
- MIC (Citrobacter freundii [12]): ≥ 128 µg/mL
- MIC (Enterobacter cloacae [13]): ≥ 128 µg/mL
- MIC (Escherichia coli [14]): ≥ 128 µg/mL
- fractional inhibitory concentration index (FICI) (Klebsiella oxytoca [15]): 0.13
- MIC (Citrobacter freundii [16]): 4 µg/mL
- fractional inhibitory concentration index (FICI) (Enterobacter cloacae [17]): 0.19
- MIC (Morganella morganii [18]): 8 µg/mL
- MIC (Escherichia coli [19]): ≥ 128 µg/mL
- MIC (Klebsiella oxytoca [20]): 8 µg/mL
- Ratio (Escherichia coli [21]): 0.153
- MIC (Enterobacter cloacae [22]): 16 µg/mL
- MIC (Enterobacter cloacae [23]): ≥ 128 µg/mL
- MIC (Enterobacter cloacae [24]): ≥ 128 µg/mL
- MIC (Citrobacter freundii [25]): 8 µg/mL
- fractional inhibitory concentration index (FICI) (Citrobacter freundii [26]): 0.25
- fractional inhibitory concentration index (FICI) (Escherichia coli [27]): 0.09
- fractional inhibitory concentration index (FICI) (Citrobacter freundii [28]): 0.13
- fractional inhibitory concentration index (FICI) (Enterobacter cloacae [29]): 0.19
- MIC (Klebsiella pneumoniae): 8 µg/mL
- MIC (Enterobacter cloacae [30]): ≥ 128 µg/mL
- fractional inhibitory concentration index (FICI) (Enterobacter cloacae [31]): 0.16

SMILES: O=c1c2ccccc2[se]n1-c1ccccc1 [EBSELEN]
- fractional inhibitory concentration index (FICI) (Morganella morganii [1]): 1.5
- MIC (Escherichia coli [2]): 16 µg/mL
- fractional inhibitory concentration index (FICI) (Escherichia coli [3]): 1
- MIC (Citrobacter freundii [4]): ≥ 128 µg/mL
- fractional inhibitory concentration index (FICI) (Escherichia coli [5]): 0.38
- MIC (Enterobacter cloacae [6]): ≥ 128 µg/mL
- MIC (Morganella morganii [7]): 64 µg/mL
- MIC (Enterobacter cloacae [8]): 64 µg/mL
- MIC (Escherichia coli [9]): ≥ 128 µg/mL
- fractional inhibitory concentration index (FICI) (Citrobacter freundii [10]): 0.38
- fractional inhibitory concentration index (FICI) (Enterobacter cloacae [11]): 2.5
- MIC (Citrobacter freundii [12]): ≥ 128 µg/mL
- MIC (Enterobacter cloacae [13]): ≥ 128 µg/mL
- MIC (Escherichia coli [14]): ≥ 128 µg/mL
- fractional inhibitory concentration index (FICI) (Klebsiella oxytoca [15]): 0.5
- MIC (Citrobacter freundii [16]): 16 µg/mL
- fractional inhibitory concentration index (FICI) (Enterobacter cloacae [17]): 1.5
- MIC (Morganella morganii [18]): 64 µg/mL
- MIC (Escherichia coli [19]): ≥ 128 µg/mL
- MIC (Klebsiella oxytoca [20]): 32 µg/mL
- Ratio (Escherichia coli [21]): 0.043
- MIC (Enterobacter cloacae [22]): 64 µg/mL
- MIC (Enterobacter cloacae [23]): ≥ 128 µg/mL
- MIC (Enterobacter cloacae [24]): ≥ 128 µg/mL
- MIC (Citrobacter freundii [25]): 32 µg/mL
- fractional inhibitory concentration index (FICI) (Citrobacter freundii [26]): 0.5
- fractional inhibitory concentration index (FICI) (Escherichia coli [27]): 0.38
- fractional inhibitory concentration index (FICI) (Citrobacter freundii [28]): 0.25
- fractional inhibitory concentration index (FICI) (Enterobacter cloacae [29]): 0.38
- MIC (Klebsiella pneumoniae): ≥ 128 µg/mL
- MIC (Enterobacter cloacae [30]): ≥ 128 µg/mL
- fractional inhibitory concentration index (FICI) (Enterobacter cloacae [31]): 2.5

Source: ChEMBL document CHEMBL4673212, “Investigation of synergistic antimicrobial effects of the drug combinations of meropenem and 1,2-benzisoselenazol-3(2H)-one derivatives on carbapenem-resistant Enterobacteriaceae producing NDM-1” (Eur J Med Chem, 2018)
